Data set [1] can be described thus: Binding affinity to ganglioside GlcCer by quartz crystal microbalance method.
The nature of data set [2]: Binding affinity to ganglioside GM3 by quartz crystal microbalance method.
The nature of data set [3]: Binding affinity to ganglioside 6'GM3 by quartz crystal microbalance method.
A short description of data set [4]: Binding affinity to ganglioside GalCer by quartz crystal microbalance method.
Data set [5] in a line: Critical micellar concentration of the compound. The format is physicochemical. The method, boiled down:
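N-stearoyl peptide amide was suspended in PBS containing 1 μM N-phenyl-1-naphthylamine and diluted to 1 nM-0.1 mM. Fluorescence (ex 350, em 450 nm) was read at 25 °C. The cmc is taken at the intersection of two straight lines in the intensity-versus-concentration plot.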

A further data set relates to Influenza A virus. Put plainly: Antiviral activity against Influenza A virus (A/Puerto Rico/8/34(H1N1)) infected in MDCK cells after 30 mins by crystal violet-based plaque assay. The format is functional, organism-based. The settings on record: A/Puerto Rico/8/1934(H1N1), 0.5 h. The method, boiled down: (§1)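 MDCK cells in 6-well plates were exposed for 30 min at 37 °C, 5% CO2, to 0.2 mL virus (50-200 pfu) with C18-peptide from PBS stock (2 or 10 mM). After a PBS wash, cells were overlaid with 0.6% agarose/MEM (DEAE-dextran, HEPES, acetyltrypsin, BSA) for 2 days. Living cells were stained and plaques counted. IC50 is the concentration giving 50% inhibition.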

A further data set relates to H3N2 subtype. Briefly: Antiviral activity against Influenza A virus (A/Aichi/2/1968(H3N2)) infected in MDCK cells after 30 mins by crystal violet-based plaque assay. Format: functional, organism-based. To be noted: 0.5 h. The method, boiled down:
as §1

Data set [6] can be described thus: Binding affinity to ganglioside GM3 at 10 uM.
The nature of data set [7]: Binding affinity to ganglioside GM3 by ELISA relative to wild type fd phage clone. Put shortly:
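GM3 monolayer was transferred from TBS (20 °C, 30 mN m-1) onto a BSA-blocked plastic plate. Phage clones (0.05-5 nM in TBS) were incubated 30 min at 4 °C. Detection used anti-fd antibody, then peroxidase anti-rabbit IgG (each 1 h, 4 °C), with o-phenylenediamine. ΔA was read at 492 nm in triplicate and expressed relative to wild-type fd phage.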
For orientation: ELISA stands for enzyme-linked immunosorbent assay.

Data set [8] is described as follows: Ratio of Kd for ganglioside GM3 to Kd for ganglioside 6'GM3.
A short description of data set [9]: Selectivity ratio of Kd for ganglioside GalCer to Kd for ganglioside GM3.
A short description of data set [10]: Ratio of Kd for ganglioside GM3 to Kd for ganglioside GalCer.
Data set [11] in a line: Ratio of Kd for ganglioside GM3 to Kd for ganglioside GlcCer.
The test system of data set [12] is B16. Put plainly: Binding affinity to ganglioside GM3 in mouse B16 cells at 1 to 10 nM by flow cytometry. Format: cell-based. Put shortly: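 B16 monolayer cells (2×10^5) were given serially diluted phage (0.5-10 nM) in 1% BSA/PBS for 1 h on ice. After washes, they were labelled with anti-fd antibody and then FITC anti-rabbit IgG (each 0.5 h on ice) and analysed by flow cytometry.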
(A flow cytometer gives signals particle by particle.)

In data set [13] the test system is B16. Briefly: Inhibition of binding affinity to ganglioside GM3 in mouse B16 cells at 10 nM by flow cytometry in presence of 1 mM Neu5Ac. The format is cell-based. Put shortly:
(§2)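 B16 cells (2×10^5) were incubated 1 h on ice with phage (10 nM) with or without 1 mM Neu5Ac, Glc or GlcU. They were washed in 1% BSA/PBS, labelled with anti-fd antibody and FITC-conjugated antibody, and analysed by flow cytometry.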

Data set [14] has as its system B16. Briefly: Inhibition of binding affinity to ganglioside GM3 in mouse B16 cells at 10 nM by flow cytometry in presence of GlcU. The format is cell-based. Put shortly:
as §2

For data set [15], the system named is B16. Briefly: Inhibition of binding affinity to ganglioside GM3 in mouse B16 cells at 10 nM by flow cytometry in presence of Glc. The format is cell-based. Put shortly: as §2
The subject of data set [16] is B16. Put plainly: Inhibition of binding affinity to ganglioside GM3 in mouse B16 cells pretreated with neuraminidase at pH 6.5 at 10 nM by flow cytometry. The format is cell-based. Put shortly:
(§3)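 Sialic acid was removed from B16 cells (2×10^5) with 0.05 units Arthrobacter ureafaciens neuraminidase for 90 min at 37 °C, pH 6.5 or 7.4. After three washes, cells took 10 nM phage and were labelled with anti-fd antibody and FITC-conjugated antibody for flow cytometry.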

For data set [17], the system named is B16. Put plainly: Inhibition of binding affinity to ganglioside GM3 in mouse B16 cells pretreated with neuraminidase at pH 7.4 at 10 nM by flow cytometry. Format: cell-based. Put shortly: as §3

18 compounds from ChEMBL document CHEMBL1151941, “Inhibition of influenza virus infections by sialylgalactose-binding peptides selected from a phage library” (J Med Chem, 2009) can be followed below.

The source made the active and inactive calls. No cut-off for these calls is given here. Where a SMILES comes first, the peptide text is derived from it. The star is where a group is joined. Stearoyl = CCCCCCCCCCCCCCCCCC(=O)*

As for `CC(C)C[C@H](NC(=O)[C@H](CO)NC(=O)[C@H](CC(=O)O)NC(=O)[C@H](Cc1ccccc1)NC(=O)[C@H](C)NC(=O)[C@H](C)NC(=O)[C@H](CCCN)NC(=O)[C@H](C)NC(=O)[C@@H]1CCCN1C(=O)[C@H](CC(=O)O)NC(=O)[C@H](CC(=O)O)NC(=O)CNC(=O)[C@H](CCC(=O)O)NC(=O)[C@H](C)N)C(=O)N[C@@H](CCC(N)=O)C(=O)O`, the Kd entry in data set [1], in data set [2], in [3] and in data set [4] was “Not Active” each time.
`CCCCCCCCCCCCCCCCCC(=O)N[C@@H](C)C(=O)N[C@@H](CCC(=O)O)C(=O)N[C@H](C(=O)N[C@H](C(=O)N[C@@H](CCC(=O)O)C(=O)N[C@@H](CO)C(=O)N[C@@H](CS)C(=O)N[C@@H](CC(C)C)C(=O)N[C@@H](C)C(=O)N[C@@H](CCCCN)C(=O)N1CCC[C@H]1C(=O)N[C@@H](Cc1cnc[nH]1)C(=O)N[C@H](C(=O)N[C@@H](CCC(=O)O)C(=O)N[C@@H](CC(N)=O)C(N)=O)[C@H](C)O)C(C)C)[C@@H](C)O` gave a CMC in data set [5] of 0.8 µM. Moreover, the figures for the IC50 in the data set with Influenza A virus and in the data set on H3N2 subtype were 66 µM and above 100 µM, respectively.
Take `CCCCCCCCCCCCCCCCCC(=O)N[C@@H](C)C(=O)N[C@H](C(=O)N[C@@H](C)C(=O)N[C@@H](CO)C(=O)N[C@H](C(=O)N1CCC[C@H]1C(=O)N[C@@H](CCCNC(=N)N)C(=O)N[C@@H](C)C(=O)N[C@@H](CCCNC(=N)N)C(=O)NCC(=O)N[C@@H](CCCCN)C(=O)N[C@@H](Cc1ccc(O)cc1)C(=O)N[C@@H](Cc1c[nH]c2ccccc12)C(=O)N[C@@H](Cc1c[nH]c2ccccc12)C(=O)NCC(N)=O)C(C)C)C(C)C` (Stearoyl-AVASVPRARGKYWWG-NH2): in data set [5], the CMC was 0.8 µM. Further, the IC50 with Influenza A virus stood at 44 µM; with H3N2 subtype, 17 µM.
The compound `CCCCCCCCCCCCCCCCCC(=O)N[C@@H](CC(=O)O)C(=O)N[C@@H](Cc1ccccc1)C(=O)N[C@@H](CCCNC(=N)N)C(=O)N[C@@H](CCCNC(=N)N)C(=O)N[C@@H](CC(C)C)C(=O)N1CCC[C@H]1C(=O)NCC(=O)N[C@@H](C)C(=O)N[C@@H](Cc1ccccc1)C(=O)N[C@@H](Cc1c[nH]c2ccccc12)C(=O)N[C@@H](CCC(N)=O)C(=O)N[C@@H](CC(C)C)C(=O)N[C@@H](CCCNC(=N)N)C(=O)N[C@@H](CCC(N)=O)C(=O)N1CCC[C@H]1C(N)=O` (Stearoyl-DFRRLPGAFWQLRQP-NH2) gave a CMC in [5] of 0.8 µM. For the same compound, the IC50 stood at 52 µM with Influenza A virus and 19 µM in the data set on H3N2 subtype.
Compound `CCCCCCCCCCCCCCCCCC(=O)NCC(=O)N[C@@H](C)C(=O)N[C@@H](Cc1c[nH]c2ccccc12)C(=O)N[C@@H](Cc1ccc(O)cc1)C(=O)N[C@@H](CCCCN)C(=O)NCC(=O)N[C@@H](CCCNC(=N)N)C(=O)N[C@@H](C)C(=O)N[C@@H](CCCNC(=N)N)C(=O)N1CCC[C@H]1C(=O)N[C@H](C(=O)N[C@@H](CO)C(=O)N[C@@H](C)C(=O)N[C@H](C(=O)N[C@@H](C)C(N)=O)C(C)C)C(C)C` (Stearoyl-GAWYKGRARPVSAVA-NH2) displayed a CMC in [5] of 0.8 µM. This compound also came in with a half-maximal inhibitory concentration (IC50) in the data set on Influenza A virus of 53 µM.
Taken in the same sequence, the figures for `CCCCCCCCCCCCCCCCCC(=O)NCC(=O)N[C@@H](Cc1c[nH]c2ccccc12)C(=O)N[C@@H](Cc1c[nH]c2ccccc12)C(=O)N[C@@H](Cc1ccc(O)cc1)C(=O)N[C@@H](CCCCN)C(=O)NCC(=O)N[C@@H](CCCNC(=N)N)C(=O)N[C@@H](C)C(=O)N[C@@H](CCCNC(=N)N)C(=O)N[C@@H](C)C(=O)N[C@H](C(=O)N[C@@H](CO)C(=O)N[C@@H](C)C(=O)N[C@H](C(=O)N[C@@H](C)C(N)=O)C(C)C)C(C)C` (Stearoyl-GWWYKGRARAVSAVA-NH2) were 0.8 µM and 89 µM.
On to `CCCCCCCCCCCCCCCCCC(=O)NCC(=O)N[C@@H](Cc1c[nH]c2ccccc12)C(=O)N[C@@H](Cc1c[nH]c2ccccc12)C(=O)N[C@@H](Cc1ccc(O)cc1)C(=O)N[C@@H](CCCCN)C(=O)NCC(=O)N[C@@H](CCCNC(=N)N)C(=O)N[C@@H](C)C(=O)N[C@@H](CCCNC(=N)N)C(=O)N1CCC[C@H]1C(=O)N[C@H](C(=O)N[C@@H](CO)C(=O)N[C@@H](C)C(=O)N[C@H](C(=O)N[C@@H](C)C(N)=O)C(C)C)C(C)C` (Stearoyl-GWWYKGRARPVSAVA-NH2), for which the CMC in data set [5] worked out at 0.8 µM. The IC50 in the data set with Influenza A virus is 3.2 µM; with H3N2 subtype, above 10 µM.
Taken in the same sequence, the figures for `CCCCCCCCCCCCCCCCCC(=O)N[C@@H](CCCNC(=N)N)C(=O)N[C@@H](C)C(=O)N[C@H](C(=O)N[C@@H](Cc1c[nH]c2ccccc12)C(=O)N[C@@H](CCCNC(=N)N)C(=O)N[C@@H](Cc1cnc[nH]1)C(=O)N[C@@H](CO)C(=O)N[C@H](C(=O)N[C@@H](C)C(=O)N[C@H](C(=O)N1CCC[C@H]1C(=O)N[C@@H](CO)C(=O)N[C@@H](Cc1cnc[nH]1)C(=O)N[C@@H](CO)C(=O)N[C@H](C(N)=O)C(C)C)[C@@H](C)O)C(C)C)C(C)C` (Stearoyl-RAVWRHSVATPSHSV-NH2) were 0.8 µM, 6.5 µM and 68 µM.
In [6], H-DFRRLPGAFWQLRQP-OH gave an Activity of 119 ng/cm2.
For the compound H-GWWYKGRARPVSAVA-NH2, the 50% inhibitory concentration (IC50) with Influenza A virus was above 500 µM.
For H-GWWYKGRARPVSAVA-OH, the fold change (FC) in [7] was found to be 2.1. For the same compound, the Kd in [1] (read-out: Kd) is above 70 µM; in data set [2] (read-out: Kd), 1.5 µM; in data set [3] (read-out: Kd), 1.5 µM; in data set [4] (read-out: Kd), 9.8 µM. For the same compound, the Ratio is 1 in data set [8], 6.5 in data set [9], 0.15 in data set [10] and below 0.02 in [11]. Further, the outcome in the data set on B16 [12] was Active. Besides, the inhibition in the data set on B16 [13] is 61%; in the data set on B16 [14], 46%. Also, the inhibition entry in the data set on B16 [15] and in the data set on B16 [17] was “inactive” each time. For the same compound, the inhibition result in the data set with B16 [16] is “Active”. This compound showed an Activity in data set [6] of 39 ng/cm2.
For H-GWYSSRHYVRSLNGL-OH, the fold change (FC) in data set [7] was determined as 1.4.
Still for that read-out and setting: then H-LSWPLHAGRGFRWVS-OH, with 0.9; and H-LWRPVLFHSAVRALG-OH, with 1.7; and H-QQLVYNWWAVSSARR-OH, with 1.1.
Take H-RAVWRHSVATPSHSV-NH2: the half-inhibitory concentration (IC50) in the data set with Influenza A virus is above 500 µM.
Regarding H-RAVWRHSVATPSHSV-OH, the fold change (FC) in [7] was found to be 1.5. Moreover, the dissociation constant Kd in data set [1] (read-out: Kd) was above 70 µM; in data set [2] (read-out: Kd), 0.41 µM; in data set [3] (read-out: Kd), 2 µM; in data set [4] (read-out: Kd) it was above 70 µM. For the same compound, the Ratio in [8] is 0.2; in [10] it was below 0.006; in [11], below 0.006.
On to H-WRGVYFGDRWLGSQP-OH, for which, in [7], the fold change (FC) was found to be 1.6.

The Kd is the constant that tells how readily two partners part at equilibrium. Broadly, the IC50 is the midpoint of a concentration-inhibition curve. One may read the inhibition as the share of the control response that was lost under treatment.
